The source of these data is ChEMBL document CHEMBL1275560, “Serial daptomycin selection generates daptomycin-nonsusceptible Staphylococcus aureus strains with a heterogeneous vancomycin-intermediate phenotype” (2008).

Values after ≈ are worked out from the molar mass of the structure shown. Active and inactive are the calls of the source. No cut-off for these calls is given here.

The subject of experiment [1] is Staphylococcus aureus. Description: Antimicrobial activity against Staphylococcus aureus 10*3d1 by Etest method. The experiment is classed as functional. In a few lines: (§1)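 MICs read by Etest on Mueller-Hinton agar, following the manufacturer's method. Agents tested were daptomycin, vancomycin, teicoplanin, linezolid, oxacillin, imipenem, bacitracin, fosfomycin and colistin. For fosfomycin the agar carried 25 µg/ml D-glucose-6-phosphate. The daptomycin Etest was also run with 200 µM gadolinium(III) chloride in the agar. Daptomycin MICs were read at both 24 h and 48 h.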

Experiment [2] relates to Staphylococcus aureus. Nature of the experiment: Antimicrobial activity against methicillin-resistant Staphylococcus aureus N315DeltaIP assessed as decreased membrane potential. It is filed as functional, organism-based. In a few lines: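 Flow cytometry with DiOC2(3). Cells were grown to exponential phase (OD600 0.3) in MHB with 50 µg/ml calcium, then diluted 1:100 in kit buffer. GdCl3 was 200 µM final; CCCP-treated and heat-killed cells served as controls. TO-PRO-3 (500 nM) flagged damaged membranes. Dye at 30 µM, 4 min, room temperature. 10,000 cells per run, 488-nm excitation; red/green ratio of population mean fluorescence.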

In experiment [3] the test system is Staphylococcus aureus. Nature of the experiment: Antimicrobial activity against methicillin-resistant Staphylococcus aureus 10*3d1 by Etest method in presence of 200 uM GdCl3. The experiment is classed as functional. A digest of the protocol:
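Etest on Mueller-Hinton agar containing gadolinium(III) chloride at 200 µM, used as a mechanosensitive channel (MscL) blocker; MICs read at 24 h and also at 48 h so a slowly growing resistant subpopulation is not missed. The strain is a two-step daptomycin-selected derivative of MRSA N315ΔIP, stocked at –80°C in 40% glycerol.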

Experiment [4] concerns Staphylococcus aureus. Nature of the experiment: Antimicrobial activity against methicillin-resistant Staphylococcus aureus N315DeltaIP by Etest method. The experiment is classed as functional. A digest of the protocol: (§2)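 Etest MICs on Mueller-Hinton agar, run per manufacturer. Fosfomycin plates carried 25 µg/ml glucose-6-phosphate. Daptomycin Etest was also done with 200 µM GdCl3 in agar. Daptomycin MICs were read at 24 h and again at 48 h to capture slowly growing resistant subpopulations.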

Experiment [5] concerns Staphylococcus aureus. Nature of the experiment: Antimicrobial activity against methicillin-resistant Staphylococcus aureus N315DeltaIP by Etest method in presence of 200 uM GdCl3.
Experiment [6] has as its system Staphylococcus aureus. Description: Antimicrobial activity against Staphylococcus aureus 10*3d1-10 by Etest method. The experiment is classed as functional. In a few lines:
as §1

In experiment [7] the test system is Staphylococcus aureus. Description: Antimicrobial activity against methicillin-resistant Staphylococcus aureus N315DeltaIP heteroresistant subpopulations by Etest method. It is filed as functional. In a few lines:
as §2

On to `CCCCCCCCCC(=O)N[C@@H](Cc1c[nH]c2ccccc12)C(=O)N[C@H](CC(N)=O)C(=O)N[C@@H](CC(=O)O)C(=O)N[C@@H]1C(=O)NCC(=O)N[C@@H](CCCN)C(=O)N[C@@H](CC(=O)O)C(=O)N[C@H](C)C(=O)N[C@@H](CC(=O)O)C(=O)NCC(=O)N[C@H](CO)C(=O)N[C@@H]([C@H](C)CC(=O)O)C(=O)N[C@@H](CC(=O)c2ccccc2N)C(=O)O[C@@H]1C`, for which the MIC in the experiment with Staphylococcus aureus [1] worked out at 3 µg/mL (≈ 1.85 µM); in the experiment with Staphylococcus aureus [3], 3 µg/mL; in the experiment with Staphylococcus aureus [4], 0.5 µg/mL (≈ 0.309 µM); in the experiment on Staphylococcus aureus [5], 0.5 µg/mL; with Staphylococcus aureus [6], 1 µg/mL (≈ 0.617 µM). Further, the result with Staphylococcus aureus [2] was Active.

With `CN[C@H](CC(C)C)C(=O)N[C@H]1C(=O)N[C@@H](CC(N)=O)C(=O)N[C@H]2C(=O)N[C@H]3C(=O)N[C@H](C(=O)N[C@H](C(=O)O)c4cc(O)cc(O)c4-c4cc3ccc4O)[C@H](O)c3ccc(c(Cl)c3)Oc3cc2cc(c3O[C@@H]2O[C@H](CO)[C@@H](O)[C@H](O)[C@H]2O[C@H]2C[C@](C)(N)[C@H](O)[C@H](C)O2)Oc2ccc(cc2Cl)[C@H]1O` [VANCOMYCIN], the MIC turned out to be 3 µg/mL (≈ 2.07 µM) in the experiment with Staphylococcus aureus [1] and 0.75 µg/mL (≈ 0.518 µM) against Staphylococcus aureus [4].

Consider `C[C@@H]1O[C@@H]1P(=O)(O)O` [FOSFOMYCIN], for which the MIC with Staphylococcus aureus [1] stood at 0.5 µg/mL (≈ 3.62 µM); in the experiment with Staphylococcus aureus [4] it was 12 µg/mL (≈ 86.9 µM); in the experiment with Staphylococcus aureus [6] it was 2 µg/mL (≈ 14.5 µM).

Regarding `C[C@@H](O)[C@H]1C(=O)N2C(C(=O)O)=C(SCCNC=N)C[C@H]12` [IMIPENEM ANHYDROUS], the MIC against Staphylococcus aureus [1] was greater than 32 µg/mL; with Staphylococcus aureus [4], 2 µg/mL (≈ 6.68 µM); against Staphylococcus aureus [7], 3 µg/mL (≈ 10 µM); against Staphylococcus aureus [6] it was greater than 32 µg/mL.

`Cc1onc(-c2ccccc2)c1C(=O)N[C@@H]1C(=O)N2[C@@H]1SC(C)(C)[C@@H]2C(=O)O` [OXACILLIN]: the MIC was greater than 256 µg/mL against Staphylococcus aureus [1], 24 µg/mL (≈ 59.8 µM) in the experiment with Staphylococcus aureus [4], 192 µg/mL (≈ 478 µM) against Staphylococcus aureus [7] and greater than 256 µg/mL against Staphylococcus aureus [6].

On to COLISTIN, for which the results for the MIC in the experiment on Staphylococcus aureus [1], in the experiment on Staphylococcus aureus [4] and against Staphylococcus aureus [6] were 192 µg/mL, 256 µg/mL and 192 µg/mL, respectively.
